Reference: paper PMC5828885 (The Journal of investigative dermatology, 2017)

Columns and labels:
[1] = In vitro assay for HCl salt precipitation in simulated lysosomal conditions; type: physicochemical; settings: for Solubility behaviour in solution A (no chloride): compared with DMSO; for Precipitates by brightfield and Cy5 fluorescence microscopy in solution B: pH 4.5, 100mM chloride
In short: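 Lysosome-mimic buffers: 10mM sodium acetate pH 4.5 with 10mM CTAB (Solution A), plus 100mM NaCl (Solution B). A 7mM DMSO stock was added 1:100 into each buffer and shaken 2.5 h at varying speeds. Absorbance at 285nm was read against a buffer-plus-DMSO baseline; a decrease was taken as precipitation. Precipitate was imaged by brightfield and Cy5 fluorescence microscopy.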

[2] = system: mice; type: in vivo, mice (Balb/c and C57BL/6); settings: 10mg/kg/day, 3-4 weeks; for Skin pigmentation (visual): mice, drug powder feed diet; for Skin pigmentation (OD values, 480nm and 535nm filters): mouse ears, n=3, p<0.01 vs untreated
In short: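 Balb/c and C57BL/6 mice, 4-5 weeks old, fed ad libitum a drug powder diet targeting an oral dose equivalent of 10mg/kg/day for 3-4 weeks; untreated mice as controls. Ears were photographed by phone camera through single-band bandpass filters (480, 535, 623nm), flash/HDR off, no editing filters. Reflectance was quantified by image analysis (drug powder n=7, untreated n=3); one-way ANOVA, Tukey's HSD.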

[3] = system: patients; settings: leprosy or MDR-TB patients; ref Maia et al., 2013, Tang et al., 2015; cited from earlier work
[4] = LogP and LogD determination, 1-octanol/phosphate buffer partitioning; type: physicochemical
In short: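 Shake-flask partitioning in phosphate buffer pH 3/1-octanol 1:1 (v/v) at 25°C, thermostatted water bath, magnetic stirring for 24 h to equilibrate. Compound was introduced in organic solvent at maximum solubility. Both layers were assayed spectrophotometrically at 285nm against a standard curve. The apparent partition coefficient was converted to LogP and LogD (pH 7.4) by published equations.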

[5] = ref Baik et al., 2013; cited from earlier work
[6] = system: mice; test: Multi-parameter microscopic imaging of tissue cryosections for CLDIs; type: in vivo, mice (Balb/c and C57BL/6); settings: 10mg/kg/day, 3-4 weeks
In short: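 Mice (4-5 weeks old) received a 10mg/kg/day-equivalent drug diet for 3-4 weeks, then were CO2-euthanized. Liver, spleen and ears were washed in cold PBS, embedded in OCT, frozen at -80°C and cryosectioned at 5 μm. Sections were imaged by brightfield, Cy5 fluorescence and LC-PolScope polarization (dichroism, 623nm-filtered illumination) and compared with untreated tissue.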

[7] = Quantification of CFZ in tissues of treated mice; type: in vivo, mice (Balb/c and C57BL/6); settings: 10mg/kg/day oral, 3-4 weeks
In short: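 4–5-week-old mice fed the test compound ad libitum in powdered chow; liver, spleen and ears (skin) harvested and rinsed in cold PBS. Tissue homogenized (sonication, or mechanical for ear) in RIPA with protease inhibitors, spun 15000 rpm, 4°C, 5 min. Supernatant extracted with xylenes, then 9M H2SO4 (each triplicate). A540−A750 against a 9M H2SO4 standard curve, normalized to organ weight.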

[8] = pH 4.5, 10 mM CTAB, 100mM chloride

## CC(C)/N=c1\cc2n(-c3ccc(Cl)cc3)c3ccccc3nc-2cc1Nc1ccc(Cl)cc1 [CFZ, Clofazimine]
[1]; [8]
  Decrease in absorbance (285nm) in solution B: 4 fold
  Precipitation as hydrochloride salt in solution B: precipitates out as hydrochloride salt
[1]; pH 4.5, 10 mM CTAB
  Solubility behaviour in solution A (no chloride): remained soluble
[1]
  Precipitates by brightfield and Cy5 fluorescence microscopy in solution B: precipitates as a HCl salt form
[2]
  Skin pigmentation (visual): visually evident
  Skin pigmentation (OD values, 480nm and 535nm filters): significantly higher than the untreated group
[3]
  Patients with skin pigmentation: more than 94%
[4]; 1-octanol/phosphate buffer 1:1 (v/v), pH 3
  logP at 24 h: 7.66
[4]; 1-octanol/phosphate buffer, pH 7.4
  logD at 24 h: 5.76
[5]
  Concentration found in adipose tissue: 0.74 mgCFZ/gFat
[6]
  CLDIs in skin sections: did not contain CLDIs
[6]; brightfield, fluorescence, diattenuation
  CLDIs in liver and spleen: CLDIs were observed
[7]; n=3, mean ± SD
  Tissue concentration of the drug in skin: 0.16 ± 0.04 mg/g
[7]; n=4, mean ± SD
  Tissue concentration of the drug in liver: 2.37 ± 0.62 mg/g
  Tissue concentration of the drug in spleen: 4.34 ± 0.41 mg/g

## OCCN=c1cc2n(-c3ccc(Cl)cc3)c3ccccc3nc-2cc1Nc1ccc(Cl)cc1 [compound 568]
[1]; [8]
  Precipitation as hydrochloride salt in solution B: remains in solution
[1]; pH 4.5, 10 mM CTAB
  Solubility behaviour in solution A (no chloride): remained soluble
[1]
  Precipitates by brightfield and Cy5 fluorescence microscopy in solution B: no precipitates were observed
[2]
  Skin pigmentation (visual): visually evident
  Skin pigmentation (OD values, 480nm and 535nm filters): identical level of pigmentation as CFZ treated mice
[4]; 1-octanol/phosphate buffer pH 3, 25°C, 24 hours, mean, n=3
  LogP: 6.69 ^2
[4]; pH 7.4, from the apparent partition coefficient, 25°C, mean, n=3
  LogD @ pH 7.4: 5.42 ^3
[6]; liver, spleen, skin
  CLDIs accumulation in all tissues: no evidence of CLDIs accumulation
